Only some compounds are listed: those with a hit (about 2.1% of all), similar ones and a draw of the others.
IMP-1 inh = inhibitors of Pseudomonas aeruginosa IMP-1 metallo-beta-lactamase; purified IMP-1, nitrocefin hydrolysis, epi-absorbance fluorescence; inhibition, % at 5.6 µM; 0.45% of 290,000 active; AID 1556;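 active = inhibition above the mean plus 3 SD of all compounds in the same screening run, cut at about 4.5% in these data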;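 also: 0% = IMP-1 with DMSO and 100% = DMSO wells lacking enzyme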
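System: purified IMP-1; amount: IMP-1 0.2 nM before substrate addition; compound: single dose, 5.6 µM; times: 25 °C, 15 min preincubation, 25 min reaction; signal: Epi-absorbance via hydrolysed-nitrocefin quenching of white-plate fluorescence, 480/530 nm, EDTA stop; benchmarks: DMSO with and without IMP-1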
VIM-2 inh = blocks Pseudomonas aeruginosa VIM-2 metallo-beta-lactamase. purified VIM-2, nitrocefin hydrolysis, epi-absorbance fluorescence. inhibition, % at 5.6 µM. 0.89% of 290,000 active;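 active = inhibition above the mean of all tested compounds plus 3 SD, cutoff set per screening run, cut at about 7.5% in these data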;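 also: red hydrolysis product quenches plate fluorescence so inhibitors raise well fluorescence; 0% = enzyme with DMSO and 100% = DMSO without enzyme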
CRFR2-BP antag = CRF-BP/CRF-R2 complex antagonism; HEK293 CRF-R2/CRF-BP, CRF-induced calcium fluorescence; inhibition, % at 11.8 µM; 0.59% of 350,000 active;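 active = inhibition of the ligand-induced calcium signal above about 50% at the single tested concentration, limit read from the data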
zfTRPN1 agonist = agonists of zebrafish TRPN1 channel; HEK293 zebrafish TRPN1-YFP, Fluo-8 calcium fluorescence; 100% = response to 87 µM carbachol; activation, % at 3 µM; 0.18% of 220,000 active;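 active = activation above its plate's cutoff, the mean activation of test wells on that plate plus 3 SD, cut at about 19% in these data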;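 also: 0% = DMSO alone and 100% = 87 µM carbachol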
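Material – zebrafish TRPN1-YFP in HEK293 cells · Doses – 3 µM single point · Schedule – dye 1 h 37 °C plus 30 min RT · Signal – Fluo-8 calcium fluorescence, excitation 470-495 nm, emission 515-575 nm · Read-out – % activation versus carbachol response · Control set – carbachol high, DMSO low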
TRPML3 agonist = human mucolipin-3 channel agonism; HEK293 TRPML3-YFP, Fluo-8 calcium fluorescence; 100% = the carbachol control signal; activation, % at 3 µM; 0.29% of 220,000 active; AID 1448;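 active = activation above its plate's cutoff, the mean activation of the plate's test wells plus 3 SD, cut at about 12% in these data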;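 also: 0% = DMSO only wells and 100% = carbachol wells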
Target sequence (Q8TDD5 whole entry, looked up): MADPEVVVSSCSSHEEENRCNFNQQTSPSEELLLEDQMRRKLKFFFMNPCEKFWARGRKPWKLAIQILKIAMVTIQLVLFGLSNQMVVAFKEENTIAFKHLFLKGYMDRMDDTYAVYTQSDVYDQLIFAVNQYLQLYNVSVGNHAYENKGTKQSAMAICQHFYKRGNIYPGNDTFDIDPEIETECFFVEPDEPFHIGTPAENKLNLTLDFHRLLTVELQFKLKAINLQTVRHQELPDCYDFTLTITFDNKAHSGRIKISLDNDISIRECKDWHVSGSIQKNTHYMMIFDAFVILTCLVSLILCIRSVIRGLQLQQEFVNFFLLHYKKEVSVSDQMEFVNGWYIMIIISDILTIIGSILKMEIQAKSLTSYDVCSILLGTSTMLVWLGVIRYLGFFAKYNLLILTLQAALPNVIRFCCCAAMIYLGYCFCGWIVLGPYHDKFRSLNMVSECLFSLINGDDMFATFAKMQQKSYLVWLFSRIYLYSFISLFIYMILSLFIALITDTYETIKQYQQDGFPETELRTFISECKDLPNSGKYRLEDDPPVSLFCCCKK
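Test system: HEK293 cells stably carrying human TRPML3-YFP; Doses: single dose, 3 µM final nominal compound, 0.3% DMSO final; Schedule: dye loading 1 h 37 °C then 30 min ambient, 125 s read; Technique: Fluo-8 calcium fluorescence; Benchmarks: high control carbachol 87 µM, low control DMSO.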
CRFBP-R2 agonist = CRF-BP/CRF-R2 complex agonism; HEK293 CRF-R2/CRF-BP, calcium dye fluorescence (FLIPR); percent of saturating CRF peptide response; activation, % at 13.2 µM; 0.46% of 350,000 active; AID 588473;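 active = activation of at least 50%, plus an integration ratio under a set limit after plate pattern correction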;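 also: plate controls were neutral control wells without compound for no effect and CRF at EC100 for full effect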
Starred values were filed as active, the others as inactive; . = no result shown.

SMILES	IMP-1 inh	VIM-2 inh	CRFR2-BP antag	zfTRPN1 agonist	TRPML3 agonist	CRFBP-R2 agonist
CCn1cc(C(=O)Nc2sc(C)c(C)c2C(=O)OC)cn1	-5.5	1.1	9.4	1.8	0.1	-1.1
Cc1cc(C)c2c(n1)sc1c(O)cc(=O)[nH]c12	1.3	0.8	23.4	1.1	1.1	2.9
COc1cc2c(cc1OC)CN(C(=O)CN1CCN(S(=O)(=O)c3ccc(C)c(C)c3)CC1)CC2	-1.0	-2.0	22.2	.	.	-2.0
CCOCc1nnc(NC(=O)C2CC(=O)N(C3CCCC3)C2)s1 (centres undefined)	-5.2	-1.4	7.8	.	.	2.7
CCCCN1C(=O)C(CC(=O)NCc2cccc3ccccc23)CC(C(=O)N2CCOCC2)=C1C (centres undefined)	.	.	-0.3	.	.	-0.5
CN(C)S(=O)(=O)c1cc(NC(=O)c2ccc(-n3ccnc3)c([N+](=O)[O-])c2)ccc1Cl	-2.9	8.0*	10.1	.	.	-0.3
COc1ccc(OC)c(S(=O)(=O)N(C)CC(=O)N2CCN(c3ccccc3F)CC2)c1	17.1*	0.2	-12.5	-0.1	-0.7	-1.1
CCN(CC)CC(=O)n1c2c(c3ccccc31)CCCC2	-0.2	11.9*	-19.6	-0.9	0.4	-0.4
CN1C(=O)[C@H]2[C@@H](/C=C/c3ccccc3)N3C(=O)CN(Cc4ccc(-c5ccccc5)cc4)C(=O)[C@@]3(Cc3ccccc3)[C@H]2C1=O	-4.0	-3.5	-0.6	.	.	1.5
Cc1cccc(C(=O)Nc2nnc(Cc3ccccc3)s2)c1	-1.8	-1.9	-37.0	.	.	0.2
O=C(Cn1c(=O)cnc2ccccc21)Nc1ccccc1N1CCOCC1	2.7	1.5	3.9	.	.	-0.5
CCc1nc(NCCCN2CCOCC2)c2oc3ccccc3c2n1	-2.6	11.0*	31.9	0.4	0.3	-0.4
Cc1ccc(S(=O)(=O)C(C#N)c2nc3ccccc3nc2N2CCCC2)cc1 (centres undefined)	-0.3	-0.7	-54.9	2.5	1.6	55.8*
Cc1ccc(O)c(NC(=S)NC(=O)Cc2ccc(Cl)cc2)c1	1.1	-2.5	-86.8	.	.	178.7*
C=CCc1c(C)[nH]c(=S)c(C#N)c1C	9.3*	0.6	-3.1	-0.6	0.5	-2.4
CCOc1ccccc1NC(C)C(=O)NC(=O)NC1CCCCC1 (centres undefined)	.	.	-21.9	.	.	1.1
CN(CC(=O)Nc1cccc(F)c1)C(=O)CN1C(=O)NC2(CCCC2)C1=O	.	.	-7.5	.	.	0.7
CC(NC(=O)c1ccco1)c1nc(-c2ccccc2)no1 (centres undefined)	-2.3	-0.4	11.1	.	.	-2.5
CN(C)S(=O)(=O)c1cccc(NC(=O)C2CCCN(C(=O)c3ccc(Cl)cc3)C2)c1 (centres undefined)	.	.	-21.9	.	.	-1.4
CC(=O)Nc1c(Br)cc2c(c1Br)Cc1cc([N+](=O)[O-])ccc1-2	.	.	-5.3	.	.	-0.1
CC(=O)Nc1ccc(Nc2nc3ccccc3nc2NS(=O)(=O)c2ccc(Cl)c([N+](=O)[O-])c2)cc1	.	.	64.6*	.	.	-3.5
COc1ccc(/C=N/Nc2cc(C)nc3ccccc23)cc1	-0.8	7.5	4.8	.	.	-1.7
CC(CCc1ccco1)NC(=O)CCc1nnc2ccc(NCc3ccccc3)nn12 (centres undefined)	-2.7	-1.7	53.0*	.	.	0.6
COCCNC(=O)c1cc2c(-c3ccccc3F)nn(C)c2s1	0.3	-0.2	-28.6	-0.8	0.0	0.8
CC(=O)Nc1ccc(/C=N/N2C(=O)NC(C)(c3ccc(OC(F)F)cc3)C2=O)cc1 (centres undefined)	-1.6	-0.5	-91.4	17.8	4.4	129.8*
Cc1ccc2nc(SCC(=O)N3CCOCC3)[nH]c2c1	-2.6	-1.0	78.1*	-0.5	0.1	-2.0
NC1=CC(=O)c2cccc3cccc1c23	14.3*	3.1	.	-0.1	0.7	.
O=C(O)c1ccc(S(=O)(=O)c2ccc(Sc3ccc(C(=O)O)c(C(=O)O)c3)cc2)cc1	3.4	8.9*	22.5	-1.5	0.7	0.4
O=C(NCc1cccs1)C1CCCN1C(=O)Nc1ccc(F)cc1 (centres undefined)	-2.1	-3.1	-4.8	-0.2	0.0	-0.2
